Source: PubChem BioAssay AID871 (The Scripps Research Institute Molecular Screening Center, 2007)
In all, about 190,000 compounds went through this assay and about 1,800 (0.95%) were called active. What follows is part of a selection rich in actives, with near analogues and random picks from the rest. A number with no mark means an inactive call.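 The calls were made as follows: active = activation above the screen-wide mean of compound activation plus 3 SD (cut at about 130% in these data); inactive = the rest.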

Assay: enhancers of STAT3 transcriptional signaling – U3A cells, luciferase, luminescence, MLSCN library, primary screen (AID 871);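 also: 0% = background luminescence of wells with medium and substrate only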
Settings: IL-6 STAT3-luciferase reporter, at 5.6 µM, stronger effect = higher value, 100% = signal with IL-6 EC80 alone
Summary of the method: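 Material: STAT3-luciferase reporter U3A cells; Probe or stimulus: IL-6 (33 ng/mL); Incubation: compound pre-incubation 1 h before IL-6, then 6 h stimulation at 37 °C; Technique: luminescence from STAT3-driven luciferase reporter; Evaluation: % activation versus median of IL-6-stimulated wells; Controls: IL-6-only high control.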

SMILES	activation (% of control)
Cc1nc(NC(=O)CN(C)S(=O)(=O)c2ccc(Cl)cc2)sc1C	106%
COc1cccc(NC(=S)C(C#N)=C2N(C)c3ccccc3N2C)c1	145% (active)
NS(=O)(=O)c1cccc(NC(=O)CN2CCCc3ccccc32)c1	106%
CSc1ncnc2sc(C)c(C)c12	91.1%
CSc1ccccc1NC(=O)c1cc(C2CC2)on1	122%
CCn1c(Cc2ccccc2)nnc1SCc1nc2ccccc2c(=O)[nH]1	107%
Cc1cc(/C=N/NC(=O)c2cccnc2)c(C)n1CC(C)C	118%
COc1nc(N=C(N)N)nc2c(C)cccc12	172% (active)
COc1cccc(C(=O)Oc2cc(C)[nH]c(=O)c2[N+](=O)[O-])c1	101%
CCCCCC1CCC(c2nnc(SCC(C)=O)o2)CC1 (configuration not stated)	101%
Cc1c(Cl)c([N+](=O)[O-])nn1CCCC(=O)NC(C)c1ccccc1 (configuration not stated)	101%
C/C(=N\NC(=O)CCn1nc(C)cc1C)C(C)(C)C	95.6%
CCCCn1c(=O)c(CCC(=O)OCC(=O)Nc2ccc(C)c(Cl)c2)nc2ccccc21	100%
CCn1c(SCC(=O)Nc2ccc(S(=O)(=O)Nc3onc(C)c3C)cc2)nnc1-c1ccccc1	98.7%
COc1ccccc1N1CCN(C(=O)c2ccc(Cl)c(S(=O)(=O)N3CCCC3)c2)CC1	97%
Cn1c(=NC(=O)c2cnccn2)sc2ccccc21	83.8%
Cc1nc(C)c(C(=O)Nc2ccc(C)c(F)c2)o1	92.3%
Cc1cc(NC(=O)CSc2nc3cc(Cl)ccc3c(=O)n2Cc2ccco2)no1	103%
CCOP(=O)(OCC)C(Nc1ccc([N+](=O)[O-])cc1)c1ccc(Cl)cc1 (configuration not stated)	109%
O=C(CSc1nn(-c2ccc(F)cc2)c(=S)s1)NC1CCS(=O)(=O)C1 (configuration not stated)	98.1%
Cc1cccc(N=Nc2c(C)[nH]n(-c3ccccc3)c2=O)c1	122%
O=C(Cn1nnc2ccccc2c1=O)NCc1ccc(Cl)cc1	101%
COc1ccc(CCNC(=O)COC(=O)Cc2cc(OC)c(OC)c(OC)c2)cc1	111%
O=C(Nc1nnc(SCc2ccccc2Cl)s1)c1cccc([N+](=O)[O-])c1	109%
CCCCn1c(=O)c(C(C)=O)c(O)c2ccccc21	106%

SMILES	activation (% of control)
Cc1nn2c3ccccc3nc2n(C)c1=O	91%
O=C(c1ccccc1)N1CCN(c2ccc([N+](=O)[O-])c(NCc3ccco3)c2)CC1	107%
CN1CCN(CCCCOc2ccccc2-c2ccccc2)CC1	96.6%
NC(=O)CC[C@@H]1NC(=O)[C@H](CO)NC(=O)c2cc([N+](=O)[O-])cc(I)c2NCC[C@@H](C(N)=O)NC1=O	95.5%
O=C(CNCc1ccco1)Nc1cc(S(=O)(=O)N2CCOCC2)ccc1N1CCCC1	114%
Cc1ccc(C(=O)N/C(=C\c2ccco2)C(=O)N2CCSCC2)cc1C	109%
Cc1ccc2c(Cl)c(C(=O)Nc3nn[nH]n3)sc2c1	96%
NC1=NC(=O)C(Cc2cccc(Cl)c2Cl)S1 (configuration not stated)	98.2%
COc1cccc(NC(=O)C(C)Oc2ccccc2)c1 (configuration not stated)	97.5%
CSc1nc(O)c(Cc2ccccc2)c(=O)[nH]1	95.3%
C=C(C)Cn1c(SCC(=O)NCc2ccco2)nc2sc3c(c2c1=O)CCC3	104%
CCOC(=O)N1CCN(CC(=O)Nc2cc(C)nn2-c2nc3ccccc3s2)CC1	162% (active)
CC(=O)Nc1ccc(Nc2c3ccccc3nc3ccccc23)cc1	218% (active)
O=C(CSc1ncnc2scc(-c3ccccc3)c12)NCc1ccc2c(c1)OCO2	103%
CCOC(=O)c1cnc2c(c(C)nn2CC)c1Cl	107%
O=C(N/N=C1\CCSC1)c1cc(Cl)ccc1O	100%
COc1cc(OC)cc(C(=O)N[C@H](C(=O)OCC(=O)NC(C)c2ccccc2)C(C)C)c1 (some centres not stated)	102%
CCN(CC)CCn1c(/N=C/c2cc(Br)ccc2O)nc2ccccc21	133% (active)
Cc1cccc(/C=N/NC(=O)CNc2cccc3ccccc23)n1	114%
C/C(=N/NC(=O)c1ccc(NC(=O)c2ccc(F)cc2)cc1)c1ccccc1	85.3%
CCOc1ccc(NS(=O)(=O)c2cc(C)c(C)cc2C)cc1	102%
O=C1NC2(CCCCCC2)C(=O)N1CCS(=O)(=O)Oc1ccccc1	104%
N#Cc1ccc(C(=O)Nc2cccc3cccnc23)c(F)c1	87.4%
O=C(NCCCO)/C(=C\C=C\c1ccccc1)NC(=O)c1ccccc1Cl	101%
COc1cc(NS(=O)(=O)c2ccc(NC(=O)c3ccc(S(=O)(=O)N4CCCCC4)cc3)cc2)ncn1	97.5%

SMILES	activation (% of control)
CCCN(CCC)c1c([N+](=O)[O-])c(=O)oc2ccccc12	96.6%
Clc1cccc(-c2nc3nc4ccccc4nc3n2Cc2ccco2)c1	135% (active)
Cc1c(CCO)c(=O)[nH]n1C(=O)c1c(F)cccc1F	134% (active)
O=C(CN1CCCC1)N1CCN(c2ccccc2)CC1	104%
Cc1cc(=O)n2[nH]c(-c3sccc3-n3c(C)ccc3C)cc2n1	118%
O=C(c1ccc(-c2ccccc2)cc1)C1CCCN(C(=O)c2cncs2)C1 (configuration not stated)	98.2%
Cc1cc2oc(C(=O)Nc3c(C)n(C)n(-c4ccccc4)c3=O)c(C)c2cc1Cl	96.5%
COc1ccc([N+](=O)[O-])cc1C1NN=C(c2cccc3ccccc23)S1 (configuration not stated)	139% (active)
Cc1cccc(C2c3[nH]c4ccccc4c3CCN2C(=O)c2cc(-c3cccn3C)n[nH]2)n1 (configuration not stated)	134% (active)
O=C(CCc1ccc(S(=O)(=O)N2CCOCC2)cc1)Nc1ccc2ccccc2c1	104%
CCOc1ccc(-n2c(O)c(/C=N/c3ccnn3Cc3ccncc3)c3ccccc3c2=O)cc1	105%
Cc1cc(O)ccc1-c1cnc2ccccc2n1	102%
COc1cc(OC)cc(C(=O)N[C@H](C(=O)Nc2nc3ccccc3[nH]2)C(C)C)c1	148% (active)
O=c1[nH]c(CSc2ncc(-c3ccc(F)cc3)n2Cc2ccco2)nc2ccccc12	152% (active)
CCN1CCC(=NNC(=O)c2ccc(C)c([N+](=O)[O-])c2)CC1	107%
Cc1nc2ccccc2cc1O	163% (active)
O=C(Cc1ccccc1Cl)N1CCN(c2ccccn2)CC1	100%
Cc1cc(NC(=O)CN2CCCC(C)C2)n(-c2nc3ccccc3s2)n1 (configuration not stated)	113%
COc1ccccc1N1CCN(C(=O)c2cc(-c3ccc(Cl)c(Cl)c3)on2)CC1	91.7%
COC(=O)C(C)N=Cc1ccccc1 (configuration not stated)	102%
CN(C)/C(=N\OC(=O)c1ccccc1)c1nonc1N	97.7%
Oc1ccc(Cl)cc1/C=N/c1nc2ccccc2[nH]1	143% (active)
Cc1nccn1CCCNC(=O)CC1C(=O)NCCN1Cc1ccc(Cl)c(F)c1 (configuration not stated)	100%
Oc1ccc(Br)cc1C=Nc1ccc2[nH]ncc2c1	102%
Cc1sc2ncnc(Sc3nc4ccccc4s3)c2c1C	135% (active)

SMILES	activation (% of control)
CCC(C)C(=O)Nc1cc([N+](=O)[O-])ccc1Cl (configuration not stated)	103%
CC(NC(=O)COC(=O)C1CCN(S(=O)(=O)c2ccccc2C(F)(F)F)CC1)c1ccccc1 (configuration not stated)	106%
Cc1csc2ncc(C(=O)N(Cc3ccccc3)c3ccccn3)c(=O)n12	144% (active)
COc1cccc(C2c3[nH]c4ccccc4c3CCN2Cc2cccc(C)n2)c1 (configuration not stated)	126%
Cc1ccc(Nc2nc(-c3sc(NC(=O)c4ccccc4)nc3C)cs2)cc1	138% (active)
CCSc1nnc(-c2cc3c(s2)-c2ccccc2CC3)o1	173% (active)
O=C1c2ccccc2NC(c2ccccc2O)N1NS(=O)(=O)c1ccccc1 (configuration not stated)	101%
CC(=O)NC1(c2ccc(F)cc2)CCN(C(=O)c2c(F)cccc2F)CC1	104%
COc1ccc(/C=C(\NC(=O)c2ccc(OC)c(OC)c2)C(=O)NCCc2c[nH]c3ccccc23)cc1	112%
Cc1ccc(-n2cnc3ncnc(-c4ccccc4)c32)cc1	94.7%
CCOc1ccc(NC(=S)N2CCC(N(C)CC3CCCO3)CC2)cc1 (configuration not stated)	102%
Fc1ccc2nc(-c3ccccc3)nc(SCc3nnc(-c4ccccc4)o3)c2c1	141% (active)
CCOC(=O)c1c(/N=C/c2cc(C)ccc2O)sc2c1CCC2	99.7%
N#Cc1c(C(F)(F)F)cc(-c2ccccc2)nc1SCC(=O)N1CCOCC1	107%
COc1ccc(-c2csc(NC(=O)COC(=O)Cc3ccc(Cl)cc3Cl)n2)cc1	100%
CCOc1ccc(N=Cc2c(O)n(-c3cccc(C)n3)c(=O)c3ccccc23)cc1	78.3%
CCOC(=O)c1[nH]c2ccc(OC)cc2c1NC(=O)CCN1CCN(Cc2ccccc2)CC1	104%
Cn1c(=NC(=O)c2ccco2)sc2cccc(F)c21	144% (active)
COC(=O)/C(C#N)=C/c1occc1C	94.2%
Cc1ccnc(NS(=O)(=O)c2ccc(NC(=O)c3ccc(S(=O)(=O)N4CCOCC4)cc3)cc2)n1	100%
O=C(O)CSCc1nc2ccccc2s1	144% (active)
Cc1cccc(N2CCN(c3ccc(NC(=O)/C=C\C(=O)O)cc3)CC2)c1	100%
